# Target: T1, Transient receptor potential cation channel subfamily V member 1 (Homo sapiens, UniProt Q8NER1)
# Assay: Inhibition of 100 nM capsaicin effect on intracellular [Ca2+] concentration in HEK293 cells expressing human TRPV1; (weak agonist activity)
# Type: functional, cell-based
# In short: (§1)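 HEK293 cells stably overexpressing human TRPV1, grown in MEM with nonessential amino acids, 10% FCS and 0.2 mM glutamine. Plated on poly-L-lysine one day before use. Loaded 2 h at 25 °C with 4 μM Fluo-3 AM plus 0.04% Pluronic, then trypsinized into Tyrode pH 7.4 in a stirred cuvette. Compounds added 10 min before 100 nM capsaicin. Fluorescence read at 25 °C (ex 488/em 540 nm). IC50 from half-maximal inhibition.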
# T1 sequence (Q8NER1 whole entry): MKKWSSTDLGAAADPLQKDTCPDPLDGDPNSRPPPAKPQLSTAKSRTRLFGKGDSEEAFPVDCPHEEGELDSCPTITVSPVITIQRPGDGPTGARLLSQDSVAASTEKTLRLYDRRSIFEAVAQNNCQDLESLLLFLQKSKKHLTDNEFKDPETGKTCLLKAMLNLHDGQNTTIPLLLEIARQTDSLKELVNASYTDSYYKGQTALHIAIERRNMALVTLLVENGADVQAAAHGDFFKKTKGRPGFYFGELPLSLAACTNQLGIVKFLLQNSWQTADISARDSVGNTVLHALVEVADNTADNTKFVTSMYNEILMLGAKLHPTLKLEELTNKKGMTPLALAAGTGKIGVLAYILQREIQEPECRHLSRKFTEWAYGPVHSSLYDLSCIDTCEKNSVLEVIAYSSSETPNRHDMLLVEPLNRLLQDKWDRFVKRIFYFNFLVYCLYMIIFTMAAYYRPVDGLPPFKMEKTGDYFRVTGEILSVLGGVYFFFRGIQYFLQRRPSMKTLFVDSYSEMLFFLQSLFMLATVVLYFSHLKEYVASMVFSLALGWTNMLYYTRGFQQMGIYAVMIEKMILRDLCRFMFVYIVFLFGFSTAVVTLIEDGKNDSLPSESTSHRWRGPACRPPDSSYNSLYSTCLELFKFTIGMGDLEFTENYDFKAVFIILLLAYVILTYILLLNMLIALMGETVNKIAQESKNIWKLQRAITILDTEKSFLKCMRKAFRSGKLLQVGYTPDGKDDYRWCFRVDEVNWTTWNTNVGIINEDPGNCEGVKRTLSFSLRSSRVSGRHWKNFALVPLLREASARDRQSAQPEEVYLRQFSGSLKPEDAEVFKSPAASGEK
row,SMILES,IC50 [nM]
1,CCCCCCCCC(=O)NCc1cc(OC)c(O)c(-c2cc(CNC(=O)CCCCCCCC)cc(OC)c2O)c1,> 20000

# Target: T1, Transient receptor potential cation channel subfamily V member 1
# Assay: Inhibition of 100 nM capsaicin effect on intracellular [Ca2+] concentration in HEK293 cells expressing human TRPV1
# Type: cell-based
# In short: as §1, with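 “capsaicin.” for “capsaicin. Fluorescence read at 25 °C (ex 488/em 540 nm).”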
row,SMILES,IC50 [nM]
1,CCCCCCCCC(=O)NCc1cc(OC)c(O)cc1I,10
2,CCCCCCCCC(=O)NCc1cc(OC)c(O)cc1Cl,50.3
3,CCCCCCCCC(=O)NCc1ccc(O)c(OC)c1NC(C)=O,9540
4,CCCCCCCCC(=O)NCc1cc(OC)c(O)cc1Br,16.1
5,CCCCCCCCC(=O)NCc1ccc(O)c(OC)c1[N+](=O)[O-],11000
6,CCCCCCCCC(=O)NCc1cc(Cl)c(O)c(OC)c1,631
7,CCCCCCCCC(=O)NCc1cc(I)c(O)c(OC)c1,126
8,CCCCC/C=C/C/C=C/C/C=C/C/C=C/CCCC=O,51
9,C=C(C)[C@]12C[C@@H](C)[C@@]3(OCc4ccccc4)[C@@H](C=C(COC(=O)Cc4cc(I)c(O)c(OC)c4)C[C@]4(O)C(=O)C(C)=C[C@@H]34)[C@H]1OCO2,0.4
10,CCCCCCCCC(=O)NCc1cc(Br)c(O)c(OC)c1,252
11,Oc1cc2c(cc1O)CN(C(=S)NCCc1ccc(Cl)cc1)CCC2 [CAPSAZEPINE],56.2

# From ChEMBL document CHEMBL1140319, “The taming of capsaicin. Reversal of the vanilloid activity of N-acylvanillamines by aromatic iodination” (J Med Chem, 2005)
